Measurements taken from ChEMBL document CHEMBL5661977, “BI 6727, a Polo-like kinase inhibitor with improved pharmacokinetic profile and broad antitumor activity” (Clin Cancer Res, 2009).
pEC50: −log10 of the molar value. Activity calls are given as the source filed them. The rule behind the calls is not given here.

How the values were obtained:
[1] = AUC (0 to 24 hrs) in human HCT-116 cells xenografted in BomTac:NMRI-Foxn1nu mouse at 25 mg/kg, po administered twice a week upto 6 weeks by HPLC-MS/MS analysis; type: ADME, organism-based; conditions: in vivo, 1008 h
[2] = system: HCT-116; assay: Antitumor activity against human HCT-116 cells xenografted in BomTac:NMRI-Foxn1nu mouse assessed as T/C at 15 mg/kg, iv administered twice a week upto 6 weeks relative to control; type: functional
How it was run: (§1)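 Female nude mice bore s.c. HCT 116 (2×10^6 cells), NCI-H460 (1×10^6 cells) or serially transplanted CXB1 tumor pieces. At ~50–100 mm³, mice were randomized into groups of 10 and dosed i.v. (0.1 N HCl/saline) or by gavage (0.5% hydroxyethyl-cellulose) at 10 mL/kg. Calipers read thrice weekly, volume = length×width²×π/6. T/C from median volumes on the last day.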

[3] = system: HCT-116; assay: Antitumor activity against human HCT-116 cells xenografted in BomTac:NMRI-Foxn1nu mouse assessed as the number of apoptotic cells in small intestine at 40 mg/kg, iv; type: functional, organism-based
How it was run: (§2)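 Female nude mice bore s.c. HCT 116 tumors (~200 mm³) and received a single i.v. 40 mg/kg dose or vehicle (n=3 per group per time). Tumor, small intestine and large intestine were taken at 6, 24 and 48 h. Frozen sections were stained for pSer10 histone H3 (immunoperoxidase) or by TUNEL. Positive area was calculated as % of tumor cell area; Student's t test.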

[4] = AUC (0-24hrs) in BomTac:NMRI-Foxn1nu mouse at 50 mg/kg, po by HPLC-MS/MS analysis; type: ADME, organism-based; conditions: in vivo
How it was run: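 Single oral dose to female nude mice or male Wistar rats. EDTA plasma was collected over 24 h and quantified by LC-MS/MS after extraction with internal standard. AUC0-24 was calculated from the concentration-time profile by the trapezoidal rule using noncompartmental analysis.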

[5] = Drug uptake in human HCT-116 cells xenografted in BomTac:NMRI-Foxn1nu mouse plasma at 35 mg/kg, iv measured after 1 hrs by HPLC-MS/MS analysis; type: ADME, organism-based
How it was run: (§3)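 Female nude mice bearing s.c. HCT 116 xenografts (2 × 10⁶ cells), n = 3 per time point, given a single i.v. dose. Tumor, organs and EDTA plasma collected at 1, 8, 24, 48, 96 and 168 h. Tissue extracts and plasma analysed by HPLC-MS/MS. Tissue nmol/mg converted to nmol/L assuming density 1.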

[6] = system: HCT-116; assay: Antitumor activity against human HCT-116 cells xenografted in BomTac:NMRI-Foxn1nu mouse assessed as T/C at 25 mg/kg, po administered twice a week upto 6 weeks relative to control; type: functional; how it was run: as §1
[7] = system: NCI-H460; assay: Antitumor activity against human NCI-H460 cells xenografted in BomTac:NMRI-Foxn1nu mouse assessed as T/C at 10 mg/kg, po administered daily upto 6 weeks relative to control; type: functional; how it was run: as §1
[8] = system: HCT-116; assay: Antitumor activity against human HCT-116 cells xenografted in BomTac:NMRI-Foxn1nu mouse assessed as T/C at 50 mg/kg, po administered once a week upto 6 weeks relative to control; type: functional; how it was run: as §1
[9] = Cmax in Wistar rat at 10 mg/kg, iv by HPLC-MS/MS analysis; type: ADME, organism-based; conditions: in vivo
How it was run: (§4)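 Male Wistar Crl:WI (Han) rats, n = 4, given a single 5-min i.v. infusion. BI 6727 measured in EDTA plasma at various times after the infusion started, by HPLC-MS/MS with internal standard. Parameters came from noncompartmental analysis. Terminal half-life was taken from the last two time points after i.v. dosing.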

[10] = AUC (0 to 24 hrs) in human HCT-116 cells xenografted in BomTac:NMRI-Foxn1nu mouse at 20 mg/kg, iv administered twice a week upto 6 weeks by HPLC-MS/MS analysis; type: ADME, organism-based; conditions: in vivo, 1008 h
[11] = system: NCI-H460; assay: Antimitotic activity against human NCI-H460 cells assessed as cell cycle block in G2-M phase measuring by accumulation of 4N DNA content at 100 nmol/L incubated for 24 hrs by PI staining based flow cytometric analysis; type: functional
How it was run: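 Log-phase NCI-H460 cells were treated with 0.1% DMSO or inhibitor (dose series for 24 h; 100 nmol/L time course at 0, 24, 48, 72 h). Cells were fixed in 80% ethanol, permeabilized with 0.25% Triton X-100 for 5 min, then given 0.1% RNase plus 10 µg/mL propidium iodide for 20 min at RT. DNA content was read by flow cytometry.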

[12] = AUC (0 to infinity) in Wistar rat at 10 mg/kg, iv by HPLC-MS/MS analysis; type: ADME, organism-based; conditions: in vivo
How it was run: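 Single i.v. dose: male Wistar rats (n=4) by 5-min infusion, female nude mice (n=3). EDTA plasma was sampled at various times and extracted with internal standard, NaOH, methanol/formic acid and acetonitrile. Analysis by LC-MS/MS (ESI+, C18, ammonium acetate pH 4.0/acetonitrile gradient). Noncompartmental parameters; AUC by trapezoidal rule.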

[13] = Drug uptake in human HCT-116 cells xenografted in BomTac:NMRI-Foxn1nu mouse at 35 mg/kg, iv measured after 168 hrs by HPLC-MS/MS analysis; type: ADME, organism-based, Neoplasm; conditions: tumour (HCT-116 xenograft); how it was run: as §3
[14] = Tmax in BomTac:NMRI-Foxn1nu mouse at 50 mg/kg, po by HPLC-MS/MS analysis; type: ADME, organism-based; conditions: in vivo
How it was run: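 Single oral gavage of BI 6727 suspended in 0.5% hydroxyethyl-cellulose (10 mL/kg) to female nude mice or male Wistar rats. EDTA plasma levels measured over time by HPLC-MS/MS with internal standard. AUC0-24 by trapezoidal rule. Parameters from noncompartmental analysis.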

[15] = system: NCI-H460; assay: Induction of apoptosis in human NCI-H460 cells assessed as conversion of cleaved PRAP protein to fragment at 100 nmol/L incubated for 48 hrs by westernblot analysis; type: functional, cell-based
How it was run: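 Exponentially growing NCI-H460 cells treated with compound or DMSO control for 24 or 48 h, then harvested. Cleaved PARP fragment detected by Western blot.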

[16] = system: BRO melanoma cell line; assay: Antimitotic activity against human BRO melanoma cell line assessed as inhibition of cell proliferation incubated for 72 hrs by Alamar blue based fluorescence spectrophotometric analysis; type: functional
[17] = system: HCT-116; assay: Antitumor activity against human HCT-116 cells xenografted in BomTac:NMRI-Foxn1nu mouse assessed as early apoptosis at 40 mg/kg, iv 24 hrs after administration by tunel staining based immunohistochemistry analysis; type: functional, organism-based; how it was run: as §2
[18] = system: HCT-116; assay: Antimitotic activity against human HCT-116 cells assessed as inhibition of cell proliferation incubated for 72 hrs by Alamar blue based fluorescence spectrophotometric analysis; type: functional; conditions: HCT-116, 72 h
How it was run: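 Cancer cell lines were cultured per supplier instructions and exposed to various inhibitor concentrations for 72 h. Growth was read as Alamar blue conversion by fluorescence. EC50 (50% growth inhibition) was extrapolated from the dose-response curve fit.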

[19] = Clearance in Wistar rat at 10 mg/kg, iv by HPLC-MS/MS analysis; type: ADME, organism-based; conditions: in vivo; how it was run: as §4
[20] = system: HCT-116; assay: Antitumor activity against human HCT-116 cells xenografted in BomTac:NMRI-Foxn1nu mouse assessed as T/C at 20 mg/kg, iv administered twice a week upto 6 weeks relative to control; type: functional; how it was run: as §1
[21] = Half life in Wistar rat at 10 mg/kg, iv by HPLC-MS/MS analysis; type: ADME, organism-based; conditions: in vivo; how it was run: as §4

CC[C@@H]1C(=O)N(C)c2cnc(Nc3ccc(C(=O)N[C@H]4CC[C@H](N5CCN(CC6CC6)CC5)CC4)cc3OC)nc2N1C(C)C [VOLASERTIB]
AUC [1]: 43 µM·h
T/C [2]: 1%
Activity [3]: inactive
AUC(0-t) [4]: 58 µM·h
concentration at 1 h [5]: 7 µM
T/C [6]: 2%
T/C [7]: 6%
T/C [8]: 2%
Cmax [9]: 11.9 µM
AUC [10]: 66 µM·h
Activity [11]: Active
AUC(0-inf) [12]: 30 µM·h
concentration at 168 h [13]: 4 µM
Tmax [14]: 1.7 h
Activity [15]: Active
pEC50 [16]: 7.96
Activity [17]: Active
pEC50 [18]: 7.64
clearance [19]: 8.9 mL/min/kg
T/C [20]: 1%
half-life [21]: 54 h
